Results as given in ChEMBL document CHEMBL3853307, “Anti-inflammatory Effect of Methyl Gallate on Experimental Arthritis: Inhibition of Neutrophil Recruitment, Production of Inflammatory Mediators, and Activation of Macrophages” (J Nat Prod, 2016).
The source made the active and inactive calls. The rule behind the calls is not given here.

How the values were obtained:
Mus musculus [1] = test: Antiinflammatory activity in C57BL/6 mouse assessed as inhibition of zymosan-induced IL-1beta production in cell-free supernatant of knee joint synovial washes at 7 mg/kg, po administered 1 hr prior to zymosan challenge measured at 6 to 24 hrs by sandwich ELISA method; format: functional, organism-based
In short: (§1)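 Male C57BL/6 mice (18−22 g), fasted overnight, dosed orally (in filtered water, 200 μL) or i.p. 1 h before i.a. zymosan (500 μg in 25 μL saline) into left knee; contralateral knee got vehicle. Synovial cavity washed twice with 150 μL PBS/10 mM EDTA at 6 and 24 h; washes spun 400g 10 min, 4 °C. Cytokines measured by sandwich ELISA, LTB4/PGE2 by EIA (pg/mL); six mice/group, two experiments.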

J774.A1 = test: Antiinflammatory activity in mouse J774A.1 cells assessed as inhibition of zymosan and IFNgamma-induced nitric oxide production at 10 uM preincubated for 1 hr followed by zymosan and IFNgamma addition measured after 24 hrs by colorimetric Griess test; format: functional, cell-based
In short: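 J774A.1 macrophages (1 × 10^5/well, RPMI/10% FBS) adhered 24 h, preincubated 1 h with compound (0.1−10 μM) or dexamethasone (1 μM), then stimulated with zymosan (10 μg per 10^5 cells) and/or IFN-γ (25 U/mL) for 24 h. Supernatant IL-6 by sandwich ELISA; nitrite by Griess reaction at 540 nm. Quadruplicate wells, two experiments.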

Mus musculus [2] = test: Antiinflammatory activity in C57BL/6 mouse assessed as inhibition of zymosan-induced CXCL1/KC production in cell-free supernatant of knee joint synovial washes at 7 mg/kg, po administered 1 hr prior to zymosan challenge measured at 6 to 24 hrs by sandwich ELISA method; format: functional, organism-based; in short: as §1
Mus musculus [3] = test: Antiinflammatory activity in C57BL/6 mouse assessed as inhibition of zymosan-induced TNFalpha production in cell-free supernatant of knee joint synovial washes at 7 mg/kg, po administered 1 hr prior to zymosan challenge measured at 6 to 24 hrs by sandwich ELISA method; format: functional, organism-based; in short: as §1
Mus musculus [4] = test: Antiinflammatory activity in C57BL/6 mouse assessed as inhibition of zymosan-induced IL6 production in cell-free supernatant of knee joint synovial washes at 7 mg/kg, po administered 1 hr prior to zymosan challenge measured at 6 to 24 hrs by sandwich ELISA method; format: functional, organism-based; in short: as §1
Mus musculus [5] = test: Antiinflammatory activity in C57BL/6 mouse assessed as inhibition of zymosan-induced mononuclear cells recruitment in synovial cavity at 0.7 to 70 mg/kg, po administered 1 hr prior to zymosan challenge measured after 6 to 24 hrs by Grunwald-Giemsa-stained cytospin smear; format: functional, organism-based
Mus musculus [6] = test: Antiinflammatory activity in C57BL/6 mouse assessed as inhibition of zymosan-induced PGE2 production in cell-free supernatant of knee joint synovial washes at 7 mg/kg, po administered 1 hr prior to zymosan challenge measured at 6 to 24 hrs by immunosorbent assay; format: functional, organism-based; in short: as §1
Mus musculus [7] = test: Antiinflammatory activity in C57BL/6 mouse assessed as inhibition of zymosan-induced knee joint edema formation at 7 mg/kg, po administered 1 hr prior to zymosan challenge measured at 6 hrs relative to control; format: functional; details: C57BL/6, Knee joint
In short: (§2)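 Male C57BL/6 mice, fasted overnight, dosed orally (vehicle saline/water, 200 μL) or i.p. 1 h before zymosan (500 μg in 25 μL saline, i.a., left knee). Knee swelling measured as change in transverse diameter from basal by digital caliper (mm). Synovial washes (PBS/EDTA) counted on a particle counter; differentials from May-Grünwald-Giemsa cytospins, cells ×10^5/cavity. Sampled at 6 and/or 24 h; seven mice/group.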

[8] = Cytotoxicity against C57BL/6 mouse neutrophils assessed as cell viability at 100 uM after 2 hrs by lactate dehydrogenase assay relative to control; format: toxicity, Neutrophil; details: read-out: Activity
In short: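 Bone-marrow neutrophils from C57BL/6 mice, Percoll-purified (65%/72% interface, ~85-90% purity), plated at 1 × 10^5 cells/well; fresh medium with or without Tween 20 (3%) or compound (0.01−100 μM), quadruplicate; 2 h incubation. LDH released into supernatant measured, 20−30 min at room temperature, stopped with 1 N HCl; absorbance 490 nm minus 690 nm background.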

Mus musculus [9] = test: Antiinflammatory activity in C57BL/6 mouse assessed as inhibition of zymosan-induced paw edema at 10 to 50 mg/kg, po administered 1 hr prior to zymosan challenge measured after 4 hrs by plethysmography; format: functional, organism-based
In short: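 C57BL/6 mice dosed orally (1−50 mg/kg) before intraplantar zymosan (100 μg/paw in 50 μL saline); contralateral paw got saline. Volume measured by plethysmography at 4 h, edema taken as right minus left paw (μL).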

Mus musculus [10] = test: Antiinflammatory activity in zymosan-induced C57BL/6 mouse pleurisy model assessed as reduction in neutrophil influx in thoracic cavity at 10 to 50 mg/kg, po administered 1 hr prior to zymosan challenge measured after 4 hrs using Grunwald-Giemsa-stained cytospin smear by light microscopy; format: functional, organism-based
In short: (§3)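 Oral pretreatment 1 h before intrathoracic zymosan (100 μg/cavity in 100 μL saline). Cavities washed at 4 h with 1 mL PBS/10 mM EDTA. Total leukocytes counted on a particle counter, differentials from May-Grünwald-Giemsa cytospins (×10^6/cavity). Supernatant after 400g 10 min assayed for total protein by Bradford.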

Mus musculus [11] = test: Antiinflammatory activity in C57BL/6 mouse assessed as inhibition of zymosan-induced mononuclear cells migration in articular cavity at 7 mg/kg, po administered 1 hr prior to zymosan challenge measured at 6 to 24 hrs; format: functional, organism-based; in short: as §2
Mus musculus [12] = test: Antiinflammatory activity in C57BL/6 mouse assessed as inhibition of zymosan-induced LTB4 production in cell-free supernatant of knee joint synovial washes at 7 mg/kg, po administered 1 hr prior to zymosan challenge measured at 6 to 24 hrs by immunosorbent assay; format: functional, organism-based; in short: as §1
Mus musculus [13] = test: Antiinflammatory activity in zymosan-induced C57BL/6 mouse pleurisy model assessed as reduction in protein extravasation in thoracic cavity at 10 to 50 mg/kg, po administered 1 hr prior to zymosan challenge measured after 4 hrs; format: functional, organism-based; in short: as §3
Mus musculus [14] = test: Antiinflammatory activity in C57BL/6 mouse assessed as inhibition of zymosan-induced arthritis score at 7 mg/kg, po administered 1 hr prior to zymosan challenge measured at 6 to 24 hrs by hematoxylin and eosin staining-based optical microscopy; format: functional, organism-based
In short: (§4)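 Mice dosed orally or i.p. 1 h before i.a. zymosan (500 μg/cavity) or saline. Whole knees taken at 6 and 24 h from six mice, fixed in 10% formalin 48 h, decalcified in 10% EDTA/PBS 1−2 weeks, paraffin-embedded. 5 μm sections H&E-stained and examined by light microscopy. Parameter scores summed into an arthritis index; means ± SEM, two experiments.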

Mus musculus [15] = test: Antiinflammatory activity in C57BL/6 mouse assessed as inhibition of zymosan-induced infiltration of inflammatory cells into synovial tissue at 7 mg/kg, po administered 1 hr prior to zymosan challenge measured at 6 to 24 hrs by hematoxylin and eosin staining-based optical microscopy; format: functional, organism-based; in short: as §4

COC(=O)c1cc(O)c(O)c(O)c1 [GALLIC ACID METHYL ESTER]
inhibition (Mus musculus [1]): Active
inhibition (J774.A1): Active
inhibition (Mus musculus [2]): Active
inhibition (Mus musculus [3]): Active
inhibition (Mus musculus [4]): Active
inhibition (Mus musculus [5]): Active
inhibition (Mus musculus [6]): Active
inhibition in vivo at 7 mg/kg (Mus musculus [7]): 24%
viability at 2 h, 100 µM [8]: ≥ 92%
inhibition (Mus musculus [9]): Active
Activity (Mus musculus [10]): Active
inhibition (Mus musculus [11]): Active
inhibition (Mus musculus [12]): Active
Activity (Mus musculus [13]): Active
inhibition (Mus musculus [14]): Active
inhibition (Mus musculus [15]): Active
